AHR activator: activators of human aryl hydrocarbon receptor | AHR-responsive luciferase reporter cells, luminescence | 320,000 tested, 2.5% active | AID 2796 | activation, % at 5 µM | P35869; in the data active = activation above about 47%;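 note: 0% = vehicle wells and 100% = reference agonist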
SR-BI HDL uptake: mouse SR-BI HDL lipid transfer inhibition. ldlA[mSR-BI] CHO cells, DiI-HDL uptake fluorescence, 3 h. inhibition, % at 12.5 µM. 320,000 tested, 0.96% active;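 active = mean replicate inhibition of at least 70% and a set share of replicates each scoring 70 or more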;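 note: 0% = median of neutral control wells and 100% = median of positive control wells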
Target sequence (Q61009 whole entry, looked up): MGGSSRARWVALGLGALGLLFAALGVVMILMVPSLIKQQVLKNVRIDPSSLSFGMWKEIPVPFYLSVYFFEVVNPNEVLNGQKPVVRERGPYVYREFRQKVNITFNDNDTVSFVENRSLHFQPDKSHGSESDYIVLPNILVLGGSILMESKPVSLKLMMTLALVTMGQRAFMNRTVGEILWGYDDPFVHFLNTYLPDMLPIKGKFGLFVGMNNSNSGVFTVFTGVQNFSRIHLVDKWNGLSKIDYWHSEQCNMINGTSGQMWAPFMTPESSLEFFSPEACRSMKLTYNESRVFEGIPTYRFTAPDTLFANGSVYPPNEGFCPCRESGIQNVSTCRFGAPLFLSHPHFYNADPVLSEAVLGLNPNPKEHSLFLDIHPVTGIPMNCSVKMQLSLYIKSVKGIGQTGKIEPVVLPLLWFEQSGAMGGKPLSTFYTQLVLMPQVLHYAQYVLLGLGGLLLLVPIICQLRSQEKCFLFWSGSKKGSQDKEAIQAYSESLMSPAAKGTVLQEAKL
HIF activator: HIF pathway transcriptional activation; U2OS HRE-luciferase reporter, luminescence; normalized: DMSO 0%, desferrioxamine 100%; activation, % at 7.5 µM (by protocol); 300,000 tested, 0.32% active;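 active = mean activation of at least 10% of the iron chelator positive control signal, with at least half of replicates also reaching 10%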
ABCB6 inh 2: human ABCB6 transporter inhibition | K562-ABCB6 porphyrin accumulation, flow cytometry, 1 h; stronger effect = lower value | fluorescence ratio to DMSO, % at 10 µM | 360,000 tested, 0.19% active | AID 602162;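 active = fluorescence ratio to DMSO below 75%, the collection mean minus 3 SD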;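 note: signal is porphyrin accumulated inside mitochondria; 100% equals median channel fluorescence of DMSO control wells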
SR-BI DiI-HDL act: SR-BI HDL lipid transfer activation. CHO ldlA[mSR-BI] cells, DiI-HDL uptake fluorescence, 3 h; 100 = double the neutral-control signal. activation, % at 12.5 µM. 320,000 tested, 0.096% active. AID 504775;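 active = mean replicate activation of at least 60% and every replicate at or above 60%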;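 note: 0% = median plate neutral-control signal and 100% = twice that signal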
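material = CHO ldlA[mSR-BI] cells | medium = Ham's F12 with 0.5% BSA, HEPES 25 mM, pH 7.4 | reagent = fluorescent DiI-HDL, 10 µg/mL final | compound dosing = single-point compound dose | incubation = 3 h, 37 °C | measured by = bottom-read fluorescence, 550/595 nm | measure = HDL uptake via cellular fluorescence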
FXN GAA850 act: frataxin GAA850 promoter activation; AID 540364; 360,000 tested, 0.56% active; activation, % at 6 µM; HEK293 lucGAA850 FXN promoter luciferase reporter, 24 h; percent of 10 µM SAHA response;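 active = activation above the average of all compounds screened plus 3 SD, cutoff fixed separately per campaign, cut at about 7.5% in these data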;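 note: 0% = DMSO wells and 100% = 10 µM SAHA wells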
Active calls of the source: *. Sampled rows, rich in hits. Any-hit rate of the full collection: about 3.9%.

For CCOc1cc2[nH]c(=O)n(Cc3ccccc3)c(=O)c2cc1OCC the results were AHR activator 5, SR-BI HDL uptake 29, HIF activator 0, ABCB6 inh 2 102, SR-BI DiI-HDL act -29 and FXN GAA850 act -2.
Cn1c(=O)c2c(ncn2CC(=O)N/N=C/C=C\c2ccccc2[N+](=O)[O-])n(C)c1=O was read as AHR activator 15 and HIF activator 0.
For O=C(NCCCn1ccnc1)c1cc([N+](=O)[O-])cc([N+](=O)[O-])c1 the results were AHR activator 48*, SR-BI HDL uptake -3, HIF activator 0, ABCB6 inh 2 103, SR-BI DiI-HDL act 3 and FXN GAA850 act 1.
Cc1ccc(S(=O)(=O)N(C)CCCC(=O)Nc2cc(C)ccc2C)cc1 was read as AHR activator -2, SR-BI HDL uptake 4, HIF activator 0, ABCB6 inh 2 95, SR-BI DiI-HDL act -4 and FXN GAA850 act 0.
Oc1nc(Nc2ccccc2)sc1/C=C1\C=Nc2ccccc21 was read as AHR activator 147*, HIF activator 2, ABCB6 inh 2 100 and FXN GAA850 act 4.
Screening Cc1ccc(F)c(S(=O)(=O)NC(=O)C2(C)CCN2C(=O)C2(c3ccc(Cl)cc3)CCC2)c1 (configuration not stated) returned ABCB6 inh 2 97 and FXN GAA850 act -2.
`CCOc1ncccc1C(=O)Nc1ccc(F)c(Cl)c1` gave AHR activator 61*, SR-BI HDL uptake -3, HIF activator 0, ABCB6 inh 2 97, SR-BI DiI-HDL act 3 and FXN GAA850 act -1.
`CC(=O)COC(=O)CNC(=O)c1ccc(Br)cc1` gave AHR activator 0, SR-BI HDL uptake -16, HIF activator 0, ABCB6 inh 2 103, SR-BI DiI-HDL act 16 and FXN GAA850 act -2.
CC1=C(C(=O)NC2CCCc3c2cnn3-c2ccc(F)cc2F)OCCO1 (configuration not stated) was read as AHR activator 3, SR-BI HDL uptake 8, HIF activator 0, ABCB6 inh 2 97, SR-BI DiI-HDL act -8 and FXN GAA850 act -1.
Screening COc1cc(/C=N\NC(=O)c2ccc(Cl)cc2)ccc1Oc1ccc([N+](=O)[O-])cn1 returned AHR activator -6, SR-BI HDL uptake 79*, HIF activator 0, ABCB6 inh 2 84, SR-BI DiI-HDL act -79 and FXN GAA850 act -3.
For Cc1ccc(C)c(OCCCCn2ccnc2)c1 the results were AHR activator 16, SR-BI HDL uptake 9, HIF activator 0, ABCB6 inh 2 90, SR-BI DiI-HDL act -9 and FXN GAA850 act 3.
Screening COc1cccc(C(=O)NCC(=O)N/N=C/c2cn[nH]c2-c2ccccc2)c1 returned AHR activator 19, SR-BI HDL uptake 29, HIF activator 0, ABCB6 inh 2 100, SR-BI DiI-HDL act -29 and FXN GAA850 act 4.
`O=C(O)C1Nc2c(O)cc(Cl)c([N+](=O)[O-])c2C2C=CCC12` (configuration not stated) gave AHR activator 2, SR-BI HDL uptake 83*, HIF activator 0, ABCB6 inh 2 107, SR-BI DiI-HDL act -83 and FXN GAA850 act 0.
For C[C@@H](C(=O)NCCc1c[nH]c2ccccc12)[C@@H]1C[C@@]1(C)[C@@H](NC(=O)OCc1ccccc1)c1ccccc1 the results were AHR activator 27, SR-BI HDL uptake -1, ABCB6 inh 2 74*, SR-BI DiI-HDL act 1 and FXN GAA850 act -1.
`COc1cccc(CNC(=O)CCCn2c(=S)[nH]c3cc4c(cc3c2=O)OCO4)c1` gave AHR activator 6, SR-BI HDL uptake -2, HIF activator 29*, ABCB6 inh 2 107, SR-BI DiI-HDL act 2 and FXN GAA850 act 0.
For [N-]=[N+]=NC1c2ccccc2C(=O)N1Cc1ccccc1 (configuration not stated) the results were AHR activator -1, SR-BI HDL uptake -29, HIF activator -1, ABCB6 inh 2 96, SR-BI DiI-HDL act 29 and FXN GAA850 act 1.
For CC1(CCc2ccccc2)NC(=O)N(CC(=O)Nc2ccccc2C#N)C1=O (configuration not stated) the results were AHR activator 39, SR-BI HDL uptake -9, ABCB6 inh 2 98, SR-BI DiI-HDL act 9 and FXN GAA850 act 1.
`Cc1ccc(NC(=O)CNc2ccc(Cl)c(Cl)c2)cc1S(=O)(=O)N(C)C` gave AHR activator -2, SR-BI HDL uptake 13, HIF activator 0, ABCB6 inh 2 94, SR-BI DiI-HDL act -13 and FXN GAA850 act -1.
O=c1cnn(-c2ccccc2)c(-c2ccccc2)c1 was read as AHR activator 50*, SR-BI HDL uptake 9, HIF activator 2, ABCB6 inh 2 103, SR-BI DiI-HDL act -9 and FXN GAA850 act 2.
Screening Cc1cccc(OCC(=O)Nc2ccc3c(c2)nc(CCN2CCN(c4ccccn4)CC2)n3C)c1 returned AHR activator 1, SR-BI HDL uptake 73*, HIF activator 0, ABCB6 inh 2 97, SR-BI DiI-HDL act -73 and FXN GAA850 act -1.
Screening C#CCNC(=O)C1=C[C@@H](c2cn(C(C)=O)c3ccccc23)C[C@@H](OCc2ccc(CO)cc2)O1 returned AHR activator 47*, SR-BI HDL uptake -8, HIF activator 0, ABCB6 inh 2 98, SR-BI DiI-HDL act 8 and FXN GAA850 act -2.
Screening COc1cc(Cl)cc(/C=C/c2ccc3ccccc3n2)c1OC(C)=O returned AHR activator 3, SR-BI HDL uptake 80*, HIF activator 3, ABCB6 inh 2 100, SR-BI DiI-HDL act -80 and FXN GAA850 act 6.
Screening COC(=O)c1cc(NC(=O)c2cccc(F)c2)cc(C(=O)OC)c1 returned AHR activator 1, SR-BI HDL uptake 78*, HIF activator 0, ABCB6 inh 2 96, SR-BI DiI-HDL act -78 and FXN GAA850 act 1.
For Cc1ccc(OCCN2C(=O)c3ccccc3C2=O)c([N+](=O)[O-])c1 the results were AHR activator 11, SR-BI HDL uptake 19, HIF activator 1, ABCB6 inh 2 103, SR-BI DiI-HDL act -19 and FXN GAA850 act -1.
For Cc1ccc(/C=N/NC(=O)c2cccnc2)o1 the results were AHR activator 72*, SR-BI HDL uptake 9, HIF activator 0, ABCB6 inh 2 97, SR-BI DiI-HDL act -9 and FXN GAA850 act -1.
`Cc1cc(/C=C(\C#N)C(=O)NCc2ccco2)c(C)n1-c1cccnc1` gave AHR activator 70*, SR-BI HDL uptake -4, HIF activator 3, ABCB6 inh 2 95, SR-BI DiI-HDL act 4 and FXN GAA850 act 5.

Bioassay records (PubChem BioAssay)
